Bioassay records: PubChem BioAssay, several laboratories
procasp3 activ: procaspase-3 (human) activation; P42574; recombinant procaspase-3 D3A, Ac-DEVD-pNA absorbance 405 nm; activation, % at 8.5 µM; actives 0.11% (n = 330,000); AID 463141;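 active = activation above the mean of all tested compounds plus 3 SD, cut at about 21% in these data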
Target sequence (P42574 whole entry D9A/D28A/D175A): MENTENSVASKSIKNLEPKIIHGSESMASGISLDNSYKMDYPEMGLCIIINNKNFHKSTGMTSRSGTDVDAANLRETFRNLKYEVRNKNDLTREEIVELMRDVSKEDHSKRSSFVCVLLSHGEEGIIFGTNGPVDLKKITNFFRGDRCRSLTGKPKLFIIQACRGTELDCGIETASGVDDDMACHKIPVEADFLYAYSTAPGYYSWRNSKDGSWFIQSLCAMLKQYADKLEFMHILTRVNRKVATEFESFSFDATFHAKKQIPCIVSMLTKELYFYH
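assay system = Procaspase-3 D3A mutant | signal = absorbance at 405 nm, 0 and 120 min | times = 1 h preincubation plus 2 h reaction at 25 °C | repeats = single replicate | read-out = % activation between DMSO and enzyme-spiked controls | medium = Zinc-free HEPES saline buffer with Triton X-100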
T cell HTS: modulates CD8 T cell binding to vesicles; 2C CD8+ T cell-vesicle binding, flow cytometry; stronger effect = lower value; response (vesicle binding), % at 7 µM; actives 0.068% (n = 330,000);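 active = response, share of CD8 T cells binding vesicles, and their 90th percentile fluorescence all below set limits, cut at about 80% in these data, passing the limit was not always enough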;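 note: values below 100% mean blocked vesicle binding to the CD8+ T cells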
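incubation = binding step 1.5 h, 37 °C, antibody labelling 20 min, ice | test system = 2C mouse CD8+ T cells | read-out basis = percent CD8+ FL2 mean versus row control | controls = Peptide-free naked vesicles (low) and QL9 vesicles with 0.7% DMSO vehicle (high) | detection = flow cytometry of vesicle-bound cells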
proCasp7 act: activates human procaspase-7, counter-screen for procaspase-3 activators | P55210 | actives 0.093% (n = 330,000) | recombinant procaspase-7, Ac-DEVD-pNA absorbance 405 nm; D23A/D198A/D206A triple mutant, cannot self-cleave; scale: DMSO 0, 5 µM enzyme 100 | activation, % at 8.5 µM;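 active = percent activation above the screen-wide mean plus 3 SD, cut at about 25% in these data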
Target sequence (P55210 whole entry D23A/D198A/D206A): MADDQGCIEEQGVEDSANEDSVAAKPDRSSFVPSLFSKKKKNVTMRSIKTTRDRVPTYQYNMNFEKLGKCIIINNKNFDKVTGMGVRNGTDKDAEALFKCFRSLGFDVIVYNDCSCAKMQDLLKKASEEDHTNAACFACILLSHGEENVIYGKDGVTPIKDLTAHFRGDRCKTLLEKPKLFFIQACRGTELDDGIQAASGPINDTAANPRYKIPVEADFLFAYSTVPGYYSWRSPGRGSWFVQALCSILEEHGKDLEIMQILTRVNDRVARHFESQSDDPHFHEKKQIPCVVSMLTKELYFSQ
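Material: Procaspase-7 triple mutant (PC-7 D3A) | Quantity: 2 µM procaspase-7 mutant as dispensed | Reagent: DEVD-pNA substrate | Times: 1 h preincubation, 2 h reaction | Technique: 405 nm absorbance of p-nitroaniline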
CaV13 ICDI inh: Primary screen for inhibitors of IQ motif and Ca2+-dependent inactivation inhibitor domain binding in CACNA1D, Förster resonance energy transfer in living cells, …; actives 0.098% (n = 340,000); inhibition, % at 12.3 µM; HEK cells, CFP/YFP FRET ICDI-IQ, plate reader, 10 min; percent FRET-ratio fall versus neutral wells;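 active = mean replicate inhibition of at least 30% and at least 1% of replicates passing that level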
GRK2 aptamer HTS: human GRK2 inhibition via aptamer displacement. bead flow cytometry, FAM-aptamer displacement from GRK2. P25098. inhibition of aptamer binding, % at 10 µM. actives 0.59% (n = 330,000);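 active = inhibition of aptamer binding above 40%, roughly 3 SD of noise, on plates passing a quality check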;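 note: median bead fluorescence of bound FAM aptamer so fluorescent compounds give negative values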
aDG glyco up: alpha-DG glycosylation activation. Pro5-aDG cells, alpha-DG glycosylation AlphaScreen (IIH6); 0% Pro5, 100% B10-LARGE cell signal. activation, % at 10 µM. actives 0.22% (n = 360,000). AID 624168;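 active = activation of at least 8% versus controls, or a plate z-score of at least 8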;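 note: Pro5 are CHO cells carrying HIG-tagged alpha-DG that lacks glycosylation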
GRK2 inh confirm: confirmation of human GRK2 inhibitors displacing RNA aptamer | shares compounds with GRK2 aptamer HTS | bead-bound GRK2, FAM-aptamer displacement, flow cytometry | aptamer displacement, % at 10 µM | actives 4% (n = 2,000);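 active = aptamer displacement above 40%, near three times the noise of non-fluorescent compounds, on plates passing quality checks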;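 note: negative values mostly reflect intrinsic compound fluorescence rather than true enhancement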
Aptamer quench 1: fluorescent aptamer quenching in GRK2 counter-screen dose response. shares compounds with GRK2 aptamer HTS. Fluorescent RNA aptamer beads, flow cytometry; stronger effect = higher value. fluorescence change (kMESF span), kMESF (concentration not given with the values). 110 tested, under 10 active;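 active = compounds whose bead fluorescence drops by more than 37 kMESF across the dose range, marking them as dye quenchers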
Aptamer quench SP: aptamer fluorescence quenching in GRK2 counter-screen. shares compounds with GRK2 aptamer HTS. Carboxyfluorescein RNA aptamer on beads, flow cytometry quenching; stronger effect = lower value. fluorescence response (% of DMSO), % at 10 µM. 2,000 tested, under 10 active. AID 504580;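 active = compounds that quench the bead-bound fluorescent RNA probe, cutting fluorescence to under half of the solvent control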;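 note: counterscreen run without GRK2 so only probe quenching by compound is measured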
GRK2 CP2: confirmation of human GRK2 inhibitors binding RNA aptamer site. shares compounds with GRK2 aptamer HTS. bead-bound GRK2, FAM-aptamer displacement, flow cytometry. inhibition of aptamer binding, % at 10 µM. 360 tested, under 10 active;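 active = inhibition of aptamer binding above 40%, about triple the noise seen with nonglowing compounds, on plates passing quality control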;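 note: negative values mostly come from compounds that fluoresce themselves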
FAM quench CP2: aptamer fluorescence quenching in GRK2 counter-screen. shares compounds with GRK2 aptamer HTS. carboxyfluorescein RNA aptamer beads, flow cytometry quenching; stronger effect = lower value. fluorescence response vs DMSO, % at 10 µM. 360 tested, under 10 active;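 active = response vs DMSO under 50%, meaning signal dropped by over half, treated as fluorescence quencher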;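 note: labelled aptamer on streptavidin beads without GRK2 as a quench counter-screen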
Large screens that a line does not name were inactive (follow-up assays come after a bar, where shown). The list is not random: actives were taken first. Their share in the collection is about 1.1%.

O=C(NC1CCCc2ccccc21)C1CCN(c2nnc(-n3cccc3)s2)CC1 (stereo not drawn)	none | GRK2 inh confirm inactive | Aptamer quench SP inactive
Cc1ccc(NC(=O)c2ncn[nH]2)cc1	none
Cc1ccc(CNC(=O)CSc2nc3n[nH]c(C)c3c(=N)n2-c2cccc(C)c2)cc1	GRK2 aptamer HTS 99 | GRK2 inh confirm inactive | Aptamer quench SP inactive
COc1ccc(C(O)Cc2nccn2C)cc1 (stereo not drawn)	none
C[C@@H]1CNC(=O)c2c(C(=O)N(C)Cc3ccccc3)ncn21	none (no result: procasp3 activ, T cell HTS, proCasp7 act, GRK2 aptamer HTS, aDG glyco up)
O=C(Cc1ccc(Br)cc1)OCC(=O)N1CCc2ccccc2C1	GRK2 aptamer HTS 46 | GRK2 CP2 inactive | FAM quench CP2 inactive
CCc1cccc(Nc2cc(C)n(-c3cccc(CC)c3)c(=O)c2)c1	none (no result: procasp3 activ, T cell HTS, proCasp7 act, GRK2 aptamer HTS, aDG glyco up)
COc1ccc(-c2nc(CNS(=O)(=O)c3ccc(OC)c(OC)c3)cs2)cc1	GRK2 aptamer HTS 84 | GRK2 inh confirm inactive | Aptamer quench SP inactive
O=C(NCCC1=CCCCC1)C1CCN(c2nnc(-n3cccc3)s2)CC1	none | GRK2 inh confirm inactive | Aptamer quench SP inactive
CC(C)n1nnnc1SCC(=O)N1CCN(Cc2ccc3c(c2)OCCO3)CC1	none
CN(C)S(=O)(=O)c1ccc(Nc2ccc(-c3ccc4c(c3)OCCO4)nn2)cc1	none
Cc1ccc(CN2CCN(Cc3cnc(N4CCOCC4)s3)CC2CCO)o1 (stereo not drawn)	GRK2 aptamer HTS 72 | GRK2 inh confirm inactive | Aptamer quench SP inactive
CCN(CC)C(=O)Cn1cc(S(=O)(=O)CC(=O)Nc2cc(OC)ccc2OC)c2ccccc21	GRK2 aptamer HTS 71 | GRK2 CP2 inactive | FAM quench CP2 inactive
O=C1CCc2cc(S(=O)(=O)NCc3ccc(F)cc3)cc3c2N1CCC3	none
CCOCc1nnc(NC(=O)CS(=O)(=O)c2ccc(C)cc2)s1	none
CN(C(=O)c1cccc(Nc2ccc(-c3ccc4c(c3)OCCO4)nn2)c1)C1CCCCC1	none | GRK2 inh confirm inactive | Aptamer quench SP inactive
Cc1cc2ccccc2n1CCNC(=O)c1ccccc1	GRK2 aptamer HTS 100 | GRK2 inh confirm inactive | Aptamer quench 1 inactive | Aptamer quench SP inactive
C=CCCC1CN(CC=C)S(=O)(=O)c2c(F)cccc2O1 (stereo not drawn)	none (no result: procasp3 activ, T cell HTS, proCasp7 act, GRK2 aptamer HTS, aDG glyco up)
CCOc1ccc(CNC(=S)N/N=C\c2ccc([N+](=O)[O-])cc2)cc1	GRK2 aptamer HTS 64 | GRK2 inh confirm inactive | Aptamer quench SP inactive
CNC(=O)c1[nH]cnc1C(=O)Nc1ccc(F)cc1	GRK2 aptamer HTS 89 | GRK2 inh confirm inactive | Aptamer quench 1 inactive | Aptamer quench SP inactive
CCc1ccc(CNc2ccc3c(c2)ncn3C(C)(C)C)cc1	none | GRK2 inh confirm inactive | Aptamer quench SP inactive
O=C(Nc1ccc(S(=O)(=O)Nc2nccs2)cc1)c1cc(-c2ccccc2Cl)nc2ccccc12	none (no result: CaV13 ICDI inh) | GRK2 inh confirm inactive | Aptamer quench SP inactive
Cc1c(Cl)cnc(NC(=O)COC(=O)/C=C/c2ccco2)c1Cl	none (no result: procasp3 activ, T cell HTS, proCasp7 act, GRK2 aptamer HTS)
Cc1cc(NC(=O)CSc2nc(-c3cccs3)cc(C(F)(F)F)n2)no1	GRK2 aptamer HTS 45 (no result: CaV13 ICDI inh) | GRK2 inh confirm inactive | Aptamer quench SP inactive
CC(C)c1csc(CN2CCC(N3CCC(C(=O)NCC4CCCO4)CC3)CC2)n1 (stereo not drawn)	none
Cc1ccc(NNC(=O)c2ccno2)c(C)c1	none
Cc1cc(N2CCN(C(=O)OC(C)(C)C)C[C@@H]2C)ccc1N1CCS(=O)(=O)CC1	none (no result: procasp3 activ, T cell HTS, proCasp7 act, GRK2 aptamer HTS, aDG glyco up)
O=C(Nc1nccs1)C1CCCCN1S(=O)(=O)c1ccccc1 (stereo not drawn)	none
NC(=O)CSc1nnc(-c2ccc(S(=O)(=O)N3CCCC3)cc2)o1	GRK2 aptamer HTS 45 | GRK2 inh confirm inactive | Aptamer quench SP inactive
O=C(O)c1ccccc1-c1nnc2c(Cl)cc(C(F)(F)F)cn12	none | GRK2 inh confirm inactive | Aptamer quench SP inactive
COc1cc(C(C)=O)ccc1OCC(=O)Nc1ccccc1N1CCCC1	GRK2 aptamer HTS 87 | GRK2 CP2 inactive | FAM quench CP2 inactive
CCOc1ccc(OCCCC(=O)N(C)CC(=O)Nc2ccccc2Br)cc1	GRK2 aptamer HTS 46 | GRK2 inh confirm inactive | Aptamer quench SP inactive
COc1ccc(C(=O)N2CC3(CC(c4cccc(NC(=O)CC(c5ccccc5)c5ccccc5)c4)=NO3)C[C@H]2C(N)=O)cc1 (stereo partly drawn)	none
O=c1[nH]c(CN2CCN(S(=O)(=O)c3ccc(Cl)cc3)CC2)nc2cc(Cl)ccc12	none
COc1ccc(N2CCN(Cc3nc4cc(Cl)ccc4c(=O)[nH]3)CC2)cc1	none | GRK2 CP2 inactive | FAM quench CP2 inactive
COc1ccc(O)c(C=NCC(C)N=Cc2cc(OC)ccc2O)c1 (stereo not drawn)	none
CCCCn1c(N)c(N(CCC(C)C)C(=O)COC(=O)/C=C/c2ccc(F)cc2)c(=O)[nH]c1=O	none
COc1cc(SC)ccc1C(=O)NNC(=O)c1cc(C)oc1C	GRK2 aptamer HTS 45 | GRK2 inh confirm inactive | Aptamer quench SP inactive
COC(=O)[C@]12C[C@H](CC(=O)N3CCCC3)C(=O)N(Cc3ccccc3)C1=C[C@H](C(C)(C)C)O[C@@H]2C	none (no result: procasp3 activ, T cell HTS, proCasp7 act, GRK2 aptamer HTS, aDG glyco up)
COC(=O)C1=C(C)N(C)C(=NCc2ccccc2C(F)(F)F)NC1c1cccc(F)c1 (stereo not drawn)	none (no result: procasp3 activ, T cell HTS, proCasp7 act, GRK2 aptamer HTS, aDG glyco up)
Cc1ccc(CSc2nnc(-c3ccc(S(=O)(=O)N4CCCC4)cc3)o2)cc1	GRK2 aptamer HTS 59 | GRK2 inh confirm inactive | Aptamer quench SP inactive
COCc1nnc(NC(=O)CCS(=O)(=O)c2ccccc2)s1	none | GRK2 inh confirm inactive | Aptamer quench SP inactive
Cc1cc(C)c(C(=O)Nc2ccc(S(=O)(=O)Nc3onc(C)c3C)cc2)c(C)c1	none | GRK2 inh confirm inactive | Aptamer quench SP inactive
CCn1c2ccc(C)cc2c2nnc(SCCN3CCOCC3)nc21	none
